Results taken from ChEMBL document CHEMBL4396869, “Design and Synthesis of Selective Phosphodiesterase 4D (PDE4D) Allosteric Inhibitors for the Treatment of Fragile X Syndrome and Other Brain Disorders” (J Med Chem, 2019).

Assays:
[1] = Drug level in human hepatocytes treated with 2-(4-((2-(3-Chlorophenyl)-6-ethylpyrimidin-4-yl)methyl)phenyl)acetamide assessed as metabolite formation measured after 4 hrs by LC-UV/MS/MS analysis; assay type: ADME, cell-based, Hepatocyte
In short: (§1)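 Metabolite identification: cryopreserved hepatocytes from male Wistar rat or human, 0.5×10^6 cells/mL in suspension, incubated 4 h at 37 °C; incubation medium analysed by LC-UV/MS/MS.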

[2] = Drug level in Wistar rat hepatocytes treated with 2-(4-((2-(3-Chlorophenyl)-6-ethylpyrimidin-4-yl)methyl)phenyl)acetamide assessed as metabolite formation measured after 4 hrs by LC-UV/MS/MS analysis; assay type: ADME, cell-based, Hepatocyte; in short: as §1

CCc1cc(Cc2ccc(CC(=O)O)cc2)nc(-c2cccc(Cl)c2)n1
Drug metabolism [1]: Metabolite_Detected
Drug metabolism [2]: Metabolite_Detected
